The values below come from ChEMBL document CHEMBL4706499, “PTG-0861: A novel HDAC6-selective inhibitor as a therapeutic strategy in acute myeloid leukaemia” (Eur J Med Chem, 2020).

SMILES strings stand for the structures.

One may read the IC50 as the midpoint of a concentration-inhibition curve. Broadly, the Papp A→B is how fast a substance crosses the layer from the apical side.

One data set addresses Histone deacetylase 2 (Homo sapiens, UniProt Q92769). Put plainly: Inhibition of recombinant full length human HDAC2 expressed in SF9 baculovirus using FAM- labelled acetylated peptide as substrate measured by Electrophoretic mobility shift assay.
The next data set concerns the target T1, Histone deacetylase 7 (Homo sapiens, UniProt Q8WUI4).
T1 sequence (Q8WUI4 whole entry): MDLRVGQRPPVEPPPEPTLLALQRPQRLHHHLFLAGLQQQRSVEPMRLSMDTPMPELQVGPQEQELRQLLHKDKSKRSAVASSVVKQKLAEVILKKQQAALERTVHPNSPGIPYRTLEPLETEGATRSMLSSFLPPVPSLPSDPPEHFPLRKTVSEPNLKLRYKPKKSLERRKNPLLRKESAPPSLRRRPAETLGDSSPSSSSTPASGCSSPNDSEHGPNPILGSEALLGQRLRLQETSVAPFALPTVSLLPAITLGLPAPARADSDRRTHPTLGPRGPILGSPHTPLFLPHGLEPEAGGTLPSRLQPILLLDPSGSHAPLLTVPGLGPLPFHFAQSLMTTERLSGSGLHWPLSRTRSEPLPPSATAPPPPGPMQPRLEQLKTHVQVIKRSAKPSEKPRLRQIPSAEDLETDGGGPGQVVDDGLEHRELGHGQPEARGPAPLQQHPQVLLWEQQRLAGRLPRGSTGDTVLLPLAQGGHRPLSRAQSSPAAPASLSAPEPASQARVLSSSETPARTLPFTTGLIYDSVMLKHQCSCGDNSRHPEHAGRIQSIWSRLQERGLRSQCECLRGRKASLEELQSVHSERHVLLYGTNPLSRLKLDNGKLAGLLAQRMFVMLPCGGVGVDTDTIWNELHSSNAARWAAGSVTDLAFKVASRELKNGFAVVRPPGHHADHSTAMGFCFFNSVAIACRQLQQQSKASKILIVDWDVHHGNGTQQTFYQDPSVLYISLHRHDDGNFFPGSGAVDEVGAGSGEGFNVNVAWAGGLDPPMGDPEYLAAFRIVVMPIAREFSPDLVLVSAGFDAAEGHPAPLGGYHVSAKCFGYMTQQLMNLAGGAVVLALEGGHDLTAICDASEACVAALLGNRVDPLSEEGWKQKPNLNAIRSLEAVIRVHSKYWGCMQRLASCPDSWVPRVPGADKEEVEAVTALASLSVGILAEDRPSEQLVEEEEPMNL
The data set is described as follows: Inhibition of recombinant full length human HDAC7 expressed in SF9 baculovirus using FAM- labelled acetylated peptide as substrate measured by Electrophoretic mobility shift assay.

The next data set concerns the target Histone deacetylase 9 (Homo sapiens, UniProt Q9UKV0). The data set is described as follows: Inhibition of recombinant full length human HDAC9 expressed in SF9 baculovirus using FAM- labelled acetylated peptide as substrate measured by Electrophoretic mobility shift assay. For orientation: Mobility shift assays separate free from complexed probe on a gel.
The subject of data set [1] is MV4-11. The data set is described as follows: Induction of apoptosis in human MV4-11 cells assessed as early apoptotic cells at 2 microM measured after 18 hrs by Annexin V/Propidium iodide stain based Flow cytometry assay (reference value: 1.7%). It is filed as functional. On the technique in general: In flow cytometry, cells or beads pass a laser one at a time.
Data set [2] has as its system MV4-11. The data set is described as follows: Induction of apoptosis in human MV4-11 cells assessed as early apoptotic cells at 0.5 microM measured after 18 hrs by Annexin V/Propidium iodide stain based Flow cytometry assay (reference value: 1.7%). It is filed as functional.
For data set [3], the system named is MV4-11. The data set is described as follows: Induction of apoptosis in human MV4-11 cells assessed as viable cells at 0.25 microM measured after 18 hrs by Annexin V/Propidium iodide stain based Flow cytometry assay (reference value: 53.27%). Particulars: read-out: Activity. It is filed as functional.
A further data set has as its system MM1.S. Put plainly: Cytotoxicity against human MM1.S cells measured after 72 hrs by spectrophotometer method. The class given is functional, cell-based.
Data set [4] in a line: Apparent permeability across apical to basolateral side in human Caco2 cells measured after 2 hrs by LC-MS/MS method. The class given is ADME, cell-based. To be noted: Caco-2. An outline of the steps:
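Bidirectional Caco-2 permeability was measured as Papp in the apical-to-basolateral and basolateral-to-apical directions. The efflux ratio was calculated from the two directional Papp values.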

Histone deacetylase 2, sequence (Q92769 whole entry): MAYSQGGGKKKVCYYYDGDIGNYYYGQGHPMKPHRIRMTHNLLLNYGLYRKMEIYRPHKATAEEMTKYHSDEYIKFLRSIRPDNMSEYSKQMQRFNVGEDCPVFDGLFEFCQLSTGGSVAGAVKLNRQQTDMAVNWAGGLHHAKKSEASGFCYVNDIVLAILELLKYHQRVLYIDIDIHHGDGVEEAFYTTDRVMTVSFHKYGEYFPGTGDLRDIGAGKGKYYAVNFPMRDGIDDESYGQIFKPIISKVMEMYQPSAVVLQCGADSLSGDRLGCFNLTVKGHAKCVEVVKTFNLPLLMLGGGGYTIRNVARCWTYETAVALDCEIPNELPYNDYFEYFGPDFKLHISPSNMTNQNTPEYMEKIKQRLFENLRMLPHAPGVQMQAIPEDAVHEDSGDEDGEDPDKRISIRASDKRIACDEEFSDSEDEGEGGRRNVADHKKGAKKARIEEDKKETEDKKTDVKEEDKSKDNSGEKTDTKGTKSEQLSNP
Histone deacetylase 9, sequence (Q9UKV0 whole entry): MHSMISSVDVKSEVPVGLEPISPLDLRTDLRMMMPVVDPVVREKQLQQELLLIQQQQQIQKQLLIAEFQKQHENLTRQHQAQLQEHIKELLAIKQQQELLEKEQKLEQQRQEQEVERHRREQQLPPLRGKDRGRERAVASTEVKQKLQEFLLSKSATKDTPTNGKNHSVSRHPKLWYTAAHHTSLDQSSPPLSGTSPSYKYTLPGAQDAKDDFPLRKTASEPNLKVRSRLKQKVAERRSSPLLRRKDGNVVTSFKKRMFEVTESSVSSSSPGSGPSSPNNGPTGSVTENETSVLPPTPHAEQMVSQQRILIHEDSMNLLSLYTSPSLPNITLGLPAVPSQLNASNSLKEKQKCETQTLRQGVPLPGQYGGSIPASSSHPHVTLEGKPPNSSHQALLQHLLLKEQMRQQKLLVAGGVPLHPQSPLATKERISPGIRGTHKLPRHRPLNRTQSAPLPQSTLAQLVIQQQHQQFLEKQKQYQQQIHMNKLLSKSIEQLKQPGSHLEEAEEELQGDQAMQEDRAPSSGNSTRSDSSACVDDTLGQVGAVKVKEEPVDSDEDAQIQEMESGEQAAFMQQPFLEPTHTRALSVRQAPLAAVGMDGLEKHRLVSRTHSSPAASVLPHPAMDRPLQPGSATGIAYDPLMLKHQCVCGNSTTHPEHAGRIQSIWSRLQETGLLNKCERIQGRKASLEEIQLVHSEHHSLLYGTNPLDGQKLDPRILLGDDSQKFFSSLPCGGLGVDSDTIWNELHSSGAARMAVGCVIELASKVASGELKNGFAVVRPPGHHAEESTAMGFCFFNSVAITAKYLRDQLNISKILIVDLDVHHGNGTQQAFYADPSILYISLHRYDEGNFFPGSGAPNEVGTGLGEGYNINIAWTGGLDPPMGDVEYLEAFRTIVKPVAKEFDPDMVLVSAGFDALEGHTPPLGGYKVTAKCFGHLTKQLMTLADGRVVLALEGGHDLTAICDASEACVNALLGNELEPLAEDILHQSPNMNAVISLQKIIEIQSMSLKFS

For `O=C(NO)c1ccc(CNC(=O)c2c(F)c(F)c(F)c(F)c2F)cc1`, the IC50 on Histone deacetylase 2 was over 1 µM; at Histone deacetylase 7, over 1 µM; on Histone deacetylase 9, over 1 µM; with MM1.S, 1.9 µM. Also, the Activity in the data set with MV4-11 [1] amounted to 7.73%; with MV4-11 [2], 2.87%. Also, in the data set with MV4-11 [3], the viability at 0.25 µM came to 52.3%. Moreover, the Papp A→B at 2 h in data set [4] is 13.3 nm/s.
